{
  "source": "ChEMBL document CHEMBL3351385",
  "about": "“Synthesis and preliminary mechanistic evaluation of 5-(p-tolyl)-1-(quinolin-2-yl)pyrazole-3-carboxylic acid amides with potent antiproliferative activity on human cancer cell lines” (Eur J Med Chem, 2014)",
  "key": {"[1]": {"test": "Induction of cell cycle arrest in human Mahlavu cells assessed as accumulation at G0/G1 phase at cytotoxic IC50 level after 48 hrs by propidium iodide staining based FACS method", "type": "functional"}, "[2]": {"test": "Induction of cell cycle arrest in human Mahlavu cells assessed as accumulation at S phase at cytotoxic IC50 level after 48 hrs by propidium iodide staining based FACS method", "type": "functional"}, "[3]": {"test": "Induction of cell cycle arrest in human Mahlavu cells assessed as accumulation at G2/M phase at cytotoxic IC50 level after 48 hrs by propidium iodide staining based FACS method", "type": "functional"}, "[4]": {"molecular_target": "Dual specificity mitogen-activated protein kinase kinase 6 (Homo sapiens) (UniProt P52564)", "sequence (P52564 whole entry)": "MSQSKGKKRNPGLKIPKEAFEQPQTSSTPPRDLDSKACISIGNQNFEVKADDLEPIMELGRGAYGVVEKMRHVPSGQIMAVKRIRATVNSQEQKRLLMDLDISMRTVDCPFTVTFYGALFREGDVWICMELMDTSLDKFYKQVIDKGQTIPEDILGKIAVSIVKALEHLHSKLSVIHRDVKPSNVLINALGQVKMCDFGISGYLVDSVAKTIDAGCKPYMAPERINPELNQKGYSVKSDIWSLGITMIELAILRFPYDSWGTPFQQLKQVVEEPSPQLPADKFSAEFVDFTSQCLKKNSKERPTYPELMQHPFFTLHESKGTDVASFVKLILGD", "test": "Inhibition of MKK6 (unknown origin) assessed as remaining enzyme activity at 10 uM by radioactive [33P]-ATP filter binding assay"}, "[5]": {"molecular_target": "Ribosomal protein S6 kinase alpha-3 (Homo sapiens) (UniProt P51812)", "test": "Inhibition of RSK2 (unknown origin) assessed as remaining enzyme activity at 10 uM by radioactive [33P]-ATP filter binding assay"}, "[6]": {"molecular_target": "MAP kinase-activated protein kinase 2 (Homo sapiens) (UniProt P49137)", "test": "Inhibition of MAPKAPK2 (unknown origin) assessed as remaining enzyme activity at 10 uM by radioactive [33P]-ATP filter binding assay"}, "[7]": {"molecular_target": "MAP kinase-activated protein kinase 3 (Homo sapiens) (UniProt Q16644)", "test": "Inhibition of MAPKAPK3 (unknown origin) assessed as remaining enzyme activity at 10 uM by radioactive [33P]-ATP filter binding assay"}, "[8]": {"molecular_target": "CDK9/cyclin T1 (Homo sapiens) (UniProt O60563+P50750)", "test": "Inhibition of CDK9/Cyclin-T1 (unknown origin) assessed as remaining enzyme activity at 10 uM by radioactive [33P]-ATP filter binding assay", "type": "protein-complex assay", "in_short": "(§1)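 A single 10 µM concentration was tested across a 140-kinase panel. Activity was measured by a radioactive 33P-ATP filter-binding assay run at the International Center for Kinase Profiling, University of Dundee.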"}, "[9]": {"molecular_target": "Serine/threonine-protein kinase MARK2 (Homo sapiens) (UniProt Q7KZI7)", "sequence (Q7KZI7 whole entry)": "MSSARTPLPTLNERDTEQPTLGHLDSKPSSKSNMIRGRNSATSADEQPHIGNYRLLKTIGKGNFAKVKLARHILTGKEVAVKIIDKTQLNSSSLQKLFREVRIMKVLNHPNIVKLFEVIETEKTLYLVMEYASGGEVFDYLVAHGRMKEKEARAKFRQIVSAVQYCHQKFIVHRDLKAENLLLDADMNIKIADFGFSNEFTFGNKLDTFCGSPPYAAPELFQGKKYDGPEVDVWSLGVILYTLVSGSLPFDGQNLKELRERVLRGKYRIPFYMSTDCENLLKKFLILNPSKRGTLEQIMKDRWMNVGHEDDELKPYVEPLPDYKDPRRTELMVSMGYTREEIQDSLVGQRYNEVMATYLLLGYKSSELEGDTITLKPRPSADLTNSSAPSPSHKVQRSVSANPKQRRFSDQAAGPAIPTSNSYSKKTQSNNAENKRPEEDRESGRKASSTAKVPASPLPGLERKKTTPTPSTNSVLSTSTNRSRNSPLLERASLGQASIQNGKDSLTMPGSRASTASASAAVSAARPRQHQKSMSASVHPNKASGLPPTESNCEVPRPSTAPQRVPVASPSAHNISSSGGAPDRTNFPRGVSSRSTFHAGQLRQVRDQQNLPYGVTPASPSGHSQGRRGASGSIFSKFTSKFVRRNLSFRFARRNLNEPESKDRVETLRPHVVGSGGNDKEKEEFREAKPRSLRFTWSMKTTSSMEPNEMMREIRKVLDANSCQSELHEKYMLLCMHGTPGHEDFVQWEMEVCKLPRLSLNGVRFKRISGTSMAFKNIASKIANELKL", "test": "Inhibition of MARK2 (unknown origin) assessed as remaining enzyme activity at 10 uM by radioactive [33P]-ATP filter binding assay"}, "[10]": {"molecular_target": "Tyrosine-protein kinase ABL1 (Homo sapiens) (UniProt P00519)", "test": "Inhibition of ABL (unknown origin) assessed as remaining enzyme activity at 10 uM by radioactive [33P]-ATP filter binding assay", "in_short": "as §1"}, "[11]": {"molecular_target": "Ephrin type-B receptor 2 (Homo sapiens) (UniProt P29323)", "sequence (P29323 whole entry)": "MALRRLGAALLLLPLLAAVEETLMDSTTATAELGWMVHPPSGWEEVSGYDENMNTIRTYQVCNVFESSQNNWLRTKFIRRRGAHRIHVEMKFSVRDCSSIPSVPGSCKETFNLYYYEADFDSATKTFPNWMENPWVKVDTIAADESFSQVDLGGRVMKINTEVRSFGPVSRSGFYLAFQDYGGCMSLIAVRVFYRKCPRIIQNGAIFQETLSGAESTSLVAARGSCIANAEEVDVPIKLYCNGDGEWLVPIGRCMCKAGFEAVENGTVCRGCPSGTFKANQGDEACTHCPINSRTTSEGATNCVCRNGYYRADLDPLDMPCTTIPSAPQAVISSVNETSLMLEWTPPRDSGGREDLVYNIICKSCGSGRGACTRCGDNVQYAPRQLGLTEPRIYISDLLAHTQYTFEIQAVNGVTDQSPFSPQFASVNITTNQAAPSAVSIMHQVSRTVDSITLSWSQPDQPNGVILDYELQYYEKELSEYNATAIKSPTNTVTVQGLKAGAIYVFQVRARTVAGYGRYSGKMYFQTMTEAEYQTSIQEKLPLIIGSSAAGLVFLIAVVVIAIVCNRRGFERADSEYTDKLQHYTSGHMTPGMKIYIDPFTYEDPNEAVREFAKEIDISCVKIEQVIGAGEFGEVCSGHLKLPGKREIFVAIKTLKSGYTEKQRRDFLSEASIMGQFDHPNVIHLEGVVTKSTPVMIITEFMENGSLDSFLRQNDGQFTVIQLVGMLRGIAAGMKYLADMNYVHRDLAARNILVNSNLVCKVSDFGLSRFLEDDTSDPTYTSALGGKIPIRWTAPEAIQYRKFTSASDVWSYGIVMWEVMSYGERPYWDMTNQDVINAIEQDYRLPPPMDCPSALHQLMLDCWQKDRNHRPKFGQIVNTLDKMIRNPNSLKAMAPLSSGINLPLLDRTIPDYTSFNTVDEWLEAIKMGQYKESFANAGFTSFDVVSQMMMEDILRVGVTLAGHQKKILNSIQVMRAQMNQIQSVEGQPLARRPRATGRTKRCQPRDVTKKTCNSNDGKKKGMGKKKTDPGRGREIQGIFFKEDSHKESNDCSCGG", "test": "Inhibition of EPHB2 (unknown origin) assessed as remaining enzyme activity at 10 uM by radioactive [33P]-ATP filter binding assay", "in_short": "as §1"}, "[12]": {"molecular_target": "Ephrin type-B receptor 4 (Homo sapiens) (UniProt P54760)", "test": "Inhibition of EPHB4 (unknown origin) assessed as remaining enzyme activity at 10 uM by radioactive [33P]-ATP filter binding assay", "in_short": "as §1"}, "[13]": {"molecular_target": "Discoidin domain-containing receptor 2 (Homo sapiens) (UniProt Q16832)", "test": "Inhibition of DDR2 (unknown origin) assessed as remaining enzyme activity at 10 uM by radioactive [33P]-ATP filter binding assay", "in_short": "as §1"}, "[14]": {"molecular_target": "Serine/threonine-protein kinase PAK 6 (Homo sapiens) (UniProt Q9NQU5)", "test": "Inhibition of PAK6 (unknown origin) assessed as remaining enzyme activity at 10 uM by radioactive [33P]-ATP filter binding assay"}, "[15]": {"molecular_target": "Serine/threonine-protein kinase BRSK2 (Homo sapiens) (UniProt Q8IWQ3)", "test": "Inhibition of BRSK2 (unknown origin) assessed as remaining enzyme activity at 10 uM by radioactive [33P]-ATP filter binding assay", "in_short": "as §1"}, "[16]": {"molecular_target": "Maternal embryonic leucine zipper kinase (Homo sapiens) (UniProt Q14680)", "sequence (Q14680 whole entry, looked up)": "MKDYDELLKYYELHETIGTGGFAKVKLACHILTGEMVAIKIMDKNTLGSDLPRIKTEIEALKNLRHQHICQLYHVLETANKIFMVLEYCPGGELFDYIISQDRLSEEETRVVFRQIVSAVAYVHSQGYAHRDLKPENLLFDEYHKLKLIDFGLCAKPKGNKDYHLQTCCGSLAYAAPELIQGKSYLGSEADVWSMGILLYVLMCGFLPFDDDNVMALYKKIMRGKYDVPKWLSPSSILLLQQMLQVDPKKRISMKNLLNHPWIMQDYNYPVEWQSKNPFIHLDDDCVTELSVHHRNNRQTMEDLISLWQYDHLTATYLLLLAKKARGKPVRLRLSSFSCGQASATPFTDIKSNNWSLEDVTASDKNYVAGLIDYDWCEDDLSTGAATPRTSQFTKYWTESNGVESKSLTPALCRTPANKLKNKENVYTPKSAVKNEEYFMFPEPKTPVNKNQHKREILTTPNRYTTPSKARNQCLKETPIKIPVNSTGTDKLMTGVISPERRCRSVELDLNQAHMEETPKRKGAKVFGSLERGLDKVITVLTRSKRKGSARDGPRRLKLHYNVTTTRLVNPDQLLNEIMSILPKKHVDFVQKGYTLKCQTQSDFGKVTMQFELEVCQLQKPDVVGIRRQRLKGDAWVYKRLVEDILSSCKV", "test": "Inhibition of MELK (unknown origin) assessed as remaining enzyme activity at 10 uM by radioactive [33P]-ATP filter binding assay"}, "[17]": {"molecular_target": "Serine/threonine-protein kinase SIK2 (Homo sapiens) (UniProt Q9H0K1)", "test": "Inhibition of SIK2 (unknown origin) assessed as remaining enzyme activity at 10 uM by radioactive [33P]-ATP filter binding assay"}, "[18]": {"molecular_target": "Dual specificity tyrosine-phosphorylation-regulated kinase 1A (Homo sapiens) (UniProt Q13627)", "test": "Inhibition of DYRK1A (unknown origin) assessed as remaining enzyme activity at 10 uM by radioactive [33P]-ATP filter binding assay", "in_short": "as §1"}, "[19]": {"molecular_target": "Inhibitor of nuclear factor kappa-B kinase subunit epsilon (Homo sapiens) (UniProt Q14164)", "test": "Inhibition of IKKepsilon (unknown origin) assessed as remaining enzyme activity at 10 uM by radioactive [33P]-ATP filter binding assay"}, "[20]": {"molecular_target": "Mitogen-activated protein kinase kinase kinase kinase 2 (Homo sapiens) (UniProt Q12851)", "sequence (Q12851 whole entry)": "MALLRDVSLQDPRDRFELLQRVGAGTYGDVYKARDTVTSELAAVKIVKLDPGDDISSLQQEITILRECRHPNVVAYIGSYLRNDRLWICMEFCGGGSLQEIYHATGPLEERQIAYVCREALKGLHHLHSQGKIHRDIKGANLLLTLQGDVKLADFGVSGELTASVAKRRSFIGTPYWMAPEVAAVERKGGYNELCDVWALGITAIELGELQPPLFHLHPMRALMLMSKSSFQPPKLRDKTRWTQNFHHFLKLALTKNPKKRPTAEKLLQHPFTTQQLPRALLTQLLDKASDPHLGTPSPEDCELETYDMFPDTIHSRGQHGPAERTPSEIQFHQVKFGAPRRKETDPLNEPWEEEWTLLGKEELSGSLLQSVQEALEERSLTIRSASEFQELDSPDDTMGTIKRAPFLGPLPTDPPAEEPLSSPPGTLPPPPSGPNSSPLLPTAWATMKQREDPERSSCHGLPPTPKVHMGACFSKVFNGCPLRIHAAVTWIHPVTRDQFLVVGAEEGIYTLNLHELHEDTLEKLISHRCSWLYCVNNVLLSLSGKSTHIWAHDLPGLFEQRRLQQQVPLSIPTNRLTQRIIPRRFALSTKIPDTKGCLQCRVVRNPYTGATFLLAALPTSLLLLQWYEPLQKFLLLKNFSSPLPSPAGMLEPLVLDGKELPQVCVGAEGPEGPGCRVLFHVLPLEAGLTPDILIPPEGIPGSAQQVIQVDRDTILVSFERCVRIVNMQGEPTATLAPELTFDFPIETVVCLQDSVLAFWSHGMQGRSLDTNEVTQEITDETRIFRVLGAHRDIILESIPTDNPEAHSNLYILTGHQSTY", "test": "Inhibition of GCK (unknown origin) assessed as remaining enzyme activity at 10 uM by radioactive [33P]-ATP filter binding assay"}, "[21]": {"molecular_target": "Mitogen-activated protein kinase kinase kinase kinase 5 (Homo sapiens) (UniProt Q9Y4K4)", "sequence (Q9Y4K4 whole entry, looked up)": "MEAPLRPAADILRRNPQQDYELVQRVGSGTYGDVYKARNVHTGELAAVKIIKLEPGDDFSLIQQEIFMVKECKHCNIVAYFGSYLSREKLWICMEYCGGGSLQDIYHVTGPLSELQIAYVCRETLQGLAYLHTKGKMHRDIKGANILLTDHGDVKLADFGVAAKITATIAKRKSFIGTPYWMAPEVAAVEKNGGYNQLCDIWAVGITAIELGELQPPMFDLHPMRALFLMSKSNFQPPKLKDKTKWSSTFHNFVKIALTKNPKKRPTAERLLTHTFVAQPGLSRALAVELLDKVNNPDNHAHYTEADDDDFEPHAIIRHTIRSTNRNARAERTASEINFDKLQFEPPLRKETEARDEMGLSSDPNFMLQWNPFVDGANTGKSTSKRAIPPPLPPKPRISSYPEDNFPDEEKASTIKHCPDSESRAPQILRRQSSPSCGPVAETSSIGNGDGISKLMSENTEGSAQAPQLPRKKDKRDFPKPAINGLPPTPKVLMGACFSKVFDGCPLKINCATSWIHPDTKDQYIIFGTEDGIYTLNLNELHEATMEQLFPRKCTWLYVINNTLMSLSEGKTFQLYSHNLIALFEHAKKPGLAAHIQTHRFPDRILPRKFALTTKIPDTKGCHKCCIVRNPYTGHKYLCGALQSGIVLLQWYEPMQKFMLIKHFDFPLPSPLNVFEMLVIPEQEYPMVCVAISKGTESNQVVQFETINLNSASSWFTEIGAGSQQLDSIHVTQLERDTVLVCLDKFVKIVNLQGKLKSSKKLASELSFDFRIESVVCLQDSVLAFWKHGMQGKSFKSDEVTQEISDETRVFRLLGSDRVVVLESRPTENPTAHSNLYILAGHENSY", "test": "Inhibition of MAP4K5 (unknown origin) assessed as remaining enzyme activity at 10 uM by radioactive [33P]-ATP filter binding assay"}, "[22]": {"molecular_target": "Misshapen-like kinase 1 (Homo sapiens) (UniProt Q8N4C8)", "test": "Inhibition of MINK1 (unknown origin) assessed as remaining enzyme activity at 10 uM by radioactive [33P]-ATP filter binding assay"}, "[23]": {"molecular_target": "Interleukin-1 receptor-associated kinase 1 (Homo sapiens) (UniProt P51617)", "test": "Inhibition of IRAK1 (unknown origin) assessed as remaining enzyme activity at 10 uM by radioactive [33P]-ATP filter binding assay"}, "[24]": {"molecular_target": "Serine/threonine-protein kinase OSR1 (Homo sapiens) (UniProt O95747)", "sequence (O95747 2-527 limits assumed)": "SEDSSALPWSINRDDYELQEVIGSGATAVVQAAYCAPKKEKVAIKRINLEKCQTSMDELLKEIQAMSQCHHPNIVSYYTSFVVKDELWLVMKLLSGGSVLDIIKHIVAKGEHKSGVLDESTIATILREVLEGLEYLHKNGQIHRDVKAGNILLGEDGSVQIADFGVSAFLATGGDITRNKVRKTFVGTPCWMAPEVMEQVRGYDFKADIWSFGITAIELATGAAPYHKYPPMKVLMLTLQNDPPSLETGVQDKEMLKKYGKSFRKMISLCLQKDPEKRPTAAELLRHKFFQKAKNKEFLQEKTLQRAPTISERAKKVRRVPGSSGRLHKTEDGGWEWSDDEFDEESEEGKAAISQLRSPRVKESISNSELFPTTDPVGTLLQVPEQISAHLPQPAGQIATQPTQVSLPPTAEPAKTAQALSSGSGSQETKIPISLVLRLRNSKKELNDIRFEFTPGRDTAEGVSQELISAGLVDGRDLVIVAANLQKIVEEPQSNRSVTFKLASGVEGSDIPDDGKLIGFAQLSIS", "test": "Inhibition of OSR1 (unknown origin) assessed as remaining enzyme activity at 10 uM by radioactive [33P]-ATP filter binding assay"}, "[25]": {"molecular_target": "Serine/threonine-protein kinase 16 (Homo sapiens) (UniProt O75716)", "test": "Inhibition of MPSK1 (unknown origin) assessed as remaining enzyme activity at 10 uM by radioactive [33P]-ATP filter binding assay"}},
  "data": [
    {"smiles": "Cc1ccc(-c2cc(C(=O)Nc3ccnc(Cl)c3)nn2-c2ccc3ccccc3n2)cc1", "values": [
      {"measurement": "Activity", "setting": "[1]", "result": 58.7, "unit": "%"},
      {"measurement": "Activity", "setting": "[2]", "result": 11.1, "unit": "%"},
      {"measurement": "Activity", "setting": "[3]", "result": 19.9, "unit": "%"},
      {"measurement": "Activity", "setting": "[4]", "result": 99, "unit": "%"},
      {"measurement": "Activity", "setting": "[5]", "result": 86, "unit": "%"},
      {"measurement": "Activity", "setting": "[6]", "result": 84, "unit": "%"},
      {"measurement": "Activity", "setting": "[7]", "result": 94, "unit": "%"},
      {"measurement": "Activity", "setting": "[8]", "result": 113, "unit": "%"},
      {"measurement": "Activity", "setting": "[9]", "result": 101, "unit": "%"},
      {"measurement": "Activity", "setting": "[10]", "result": 84, "unit": "%"},
      {"measurement": "Activity", "setting": "[11]", "result": 114, "unit": "%"},
      {"measurement": "Activity", "setting": "[12]", "result": 125, "unit": "%"},
      {"measurement": "Activity", "setting": "[13]", "result": 113, "unit": "%"},
      {"measurement": "Activity", "setting": "[14]", "result": 104, "unit": "%"},
      {"measurement": "Activity", "setting": "[15]", "result": 102, "unit": "%"},
      {"measurement": "Activity", "setting": "[16]", "result": 98, "unit": "%"},
      {"measurement": "Activity", "setting": "[17]", "result": 106, "unit": "%"},
      {"measurement": "Activity", "setting": "[18]", "result": 68, "unit": "%"},
      {"measurement": "Activity", "setting": "[19]", "result": 112, "unit": "%"},
      {"measurement": "Activity", "setting": "[20]", "result": 112, "unit": "%"},
      {"measurement": "Activity", "setting": "[21]", "result": 87, "unit": "%"},
      {"measurement": "Activity", "setting": "[22]", "result": 114, "unit": "%"},
      {"measurement": "Activity", "setting": "[23]", "result": 109, "unit": "%"},
      {"measurement": "Activity", "setting": "[24]", "result": 111, "unit": "%"},
      {"measurement": "Activity", "setting": "[25]", "result": 113, "unit": "%"}
    ]}
  ]
}
